Rows were chosen to be rich in hits. Some 4.9% of all compounds tested hit in one or more screens of this group.
STAT1 inh: inhibitors of IFN-gamma induced STAT1 signaling | AID 920 | inhibition, % at 5.5 µM | 200,000 compounds, 0.35% hits | NIH 3T3 STAT1-luciferase reporter, luminescence;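 active = inhibition above a set limit, the mean inhibition across all tested compounds plus 3 SD, cut at about 34% in these data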
STAT1 act-1: activators of IFN-gamma induced STAT1 signaling | activation (% of control), % at 5.5 µM | 200,000 compounds, 2.6% hits | NIH 3T3 STAT1-luciferase reporter, luminescence; 100% = IFN-gamma alone, no compound;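 active = activation above the screen-wide mean activation plus 3 SD, cut at about 130% in these data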
STAT3 blocker: inhibitors of IL-6 induced STAT3 signaling; U3A cells, IL-6 STAT3-luciferase reporter, luminescence; host cell line lacks STAT1; inhibition, % at 5.5 µM; 190,000 compounds, 0.89% hits; AID 862;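 active = inhibition above the mean inhibition across all screened compounds plus 3 SD, cut at about 44% in these data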
NF-kB neuron act: compounds increasing NF-kB expression in human neuronal cells | NF-kB reporter expression; stronger effect = higher value | fold change at 12.5 µM | 190,000 compounds, 1.6% hits; in the data active = fold change above about 3.3
APP 5'UTR act: APP 5'UTR luciferase reporter activation; SH-SY5Y APP 5'UTR luciferase reporter, luminescence; zero percent = DMSO vehicle wells; activation, % at 2 µM; 190,000 compounds, 1% hits; AID 1276;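 active = activation above a set limit, based on mean plus 3 SD of controls, cut at about 140% in these data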
STAT3 act-1: STAT3 signaling activation; activation (% of control), % at 5.6 µM; 190,000 compounds, 0.91% hits; AID 871; U3A cells, IL-6 STAT3-luciferase reporter, luminescence; 100% = signal with IL-6 EC80 alone;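 active = activation above the screen-wide mean of compound activation plus 3 SD, cut at about 130% in these data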
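Assay system – human STAT1-deficient U3A cells with stable STAT3-luciferase reporter · Also added – IL-6 (33 ng/mL) · Schedule – compound 1 h, then IL-6 6 h at 37 °C · Technique – reporter luminescence signal · Evaluation – % activation versus median of IL-6-stimulated wells · Benchmarks – IL-6-only wells as 100% reference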
STAT3 act-2: confirmation of STAT3 signaling activators. shares compounds with STAT3 act-1. U3A STAT3-luciferase reporter, IL-6 potentiation, luminescence; U3A cells lack STAT1; 100 means same as IL-6 alone. potentiation (% of control), % at 5.7 µM. 1,200 compounds, 64% hits;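 active = percent activation of the STAT3 luciferase reporter above a set limit taken from the earlier primary screen, cut at about 130% in these data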
NFkB act 2: activates NF-kappaB, counter-screen to STAT3 activators. activation (% of control), % at 5.7 µM. shares compounds with STAT3 act-1. human cells, NF-kappaB reporter activation. 1,200 compounds, 11% hits; in the data active = activation above about 120%;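 also: reporter induced by TNF-alpha stimulation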
STAT1 act-2: activates STAT1, counter-screen to STAT3 activators | shares compounds with STAT3 act-1 | NIH 3T3 STAT1-luciferase reporter, IFN-gamma, luminescence | activation (% of control), % at 5.7 µM | 1,200 compounds, 13% hits;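 active = activation above the solvent-only control well mean plus 3 SD, set per screening run, cut at about 120% in these data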
Of the large screens only hits and unclear results are named; the others gave an inactive call (follow-up assays come after a bar, where shown).

Cc1oc(/N=C/c2ccc(Cl)cc2)c(C#N)c1C	STAT3 act-1 146 | STAT3 act-2 136 | NFkB act 2 inactive | STAT1 act-2 inactive
CCN(CC)S(=O)(=O)c1ccc(NC(=O)CC(NC(C)=O)c2ccccc2)cc1 (stereo not drawn)	none
Cc1ccc(NC(=O)c2snc3c(=O)[nH]cnc23)cc1C	none
Cc1nc([N+](=O)[O-])c(Br)n1CC(=O)c1ccc(Cl)cc1	none
O=C(O)C(Cc1cc2ccccc2[nH]1)N1C(=O)C2CC=C(Cl)CC2C1=O (stereo not drawn)	STAT3 act-1 142 | STAT3 act-2 135 | NFkB act 2 inactive | STAT1 act-2 inactive
Cc1ccc(-n2nc(C)c3c2OC(N)=C(C#N)C3c2ccoc2)cc1 (stereo not drawn)	STAT3 act-1 177 | STAT3 act-2 153 | NFkB act 2 inactive | STAT1 act-2 inactive
Cc1cccc(C2c3[nH]c4ccccc4c3CCN2Cc2cnn(-c3ccc(F)cc3)c2)n1 (stereo not drawn)	STAT3 act-1 150 | STAT3 act-2 152 | NFkB act 2 inactive | STAT1 act-2 inactive
COc1ccc(OC)c(NC(=O)Nc2cc(C(=O)O)ccc2C)c1	none
O=c1[nH][nH]cc1C=Nc1ccccc1Cl	none
CCCCCCn1c(-c2cccs2)n[nH]c1=S	none
Cc1noc(C)c1S(=O)(=O)N(CC(=O)N1CCn2c1nc1ccccc12)c1ccc(C(C)C)cc1	STAT3 act-1 149.0 | STAT3 act-2 137.7 | NFkB act 2 inactive | STAT1 act-2 inactive
OCC1(Cc2ccccc2)CCCN(Cc2c[nH]c3ccccc23)C1 (stereo not drawn)	none
COc1ccc(C(=O)n2nc(C)cc2Nc2ccccc2)cc1	STAT3 act-1 167 | STAT3 act-2 153 | NFkB act 2 inactive | STAT1 act-2 136
Cc1cc(C)c2c(N)c(-c3nc4ccccc4[nH]3)sc2n1	APP 5'UTR act 142, STAT3 act-1 171 | STAT3 act-2 182 | NFkB act 2 inactive | STAT1 act-2 inactive
O=C(CSc1nc(C2CC2)nc2ccccc12)N1c2ccccc2Sc2ccc(C(F)(F)F)cc21	STAT3 act-1 144.6 | STAT3 act-2 inactive | NFkB act 2 inactive | STAT1 act-2 inactive
CCOC(=O)c1c(OCC)[nH]c2c1cc(O)c1ccccc12	none
Cn1c(Sc2ccc(Cl)cc2)c(C=O)c2ccccc21	STAT3 act-1 170 | STAT3 act-2 140 | NFkB act 2 inactive | STAT1 act-2 inactive
O=C1NC(c2cccs2)Nc2sc3c(c21)CCCC3 (stereo not drawn)	STAT3 act-1 143 | STAT3 act-2 139 | NFkB act 2 125 | STAT1 act-2 inactive
CC(C)(C)C1(O)CC(C(F)(F)F)=NN1C(=O)Cc1ccc([N+](=O)[O-])cc1 (stereo not drawn)	STAT3 act-1 137 | STAT3 act-2 152 | NFkB act 2 inactive | STAT1 act-2 inactive
O=C(Cc1cccs1)N/N=C\c1ccc(O)cc1	STAT3 act-1 142 | STAT3 act-2 inactive | NFkB act 2 123 | STAT1 act-2 151
Cc1ccc(NC(=O)c2cc(N3CCOCC3)nc3ccccc23)cc1	STAT3 act-1 153 | STAT3 act-2 146 | NFkB act 2 inactive | STAT1 act-2 inactive
CCn1c(=O)c(=O)[nH]c2cc(C(=O)N3CCN(Cc4ccc5c(c4)OCO5)CC3)ccc21	none
CCOc1ccc(-n2c(C)cc(/C=N/NC(=O)C(N)=O)c2C)cc1	none
Oc1ccccc1-c1cc(-c2ccccc2)no1	NF-kB neuron act 12.2, APP 5'UTR act 255.3, STAT3 act-1 161.7 | STAT3 act-2 175.2 | NFkB act 2 124.2 | STAT1 act-2 inactive
COc1ccc2c(Cl)c(C(=O)NCC3CCCO3)sc2c1Cl (stereo not drawn)	none
CCCCC(=O)Nc1cccc(-c2nnc(-c3ccccc3)o2)c1	none
CNC(=O)CSc1nc2c([nH]c3ccccc32)c(=O)n1CCOC	STAT3 act-1 141.1 | STAT3 act-2 150.2 | NFkB act 2 inactive | STAT1 act-2 inactive
CC(Sc1c[nH]c2ccccc12)C(=O)O (stereo not drawn)	STAT3 act-1 147.1 | STAT3 act-2 inactive | NFkB act 2 inactive | STAT1 act-2 inactive

Bioassay records (PubChem BioAssay)
